The full list was thinned out, with hits kept by preference.
PTEN del growth = suppresses growth of cells with PTEN deletion | HCT116 PTEN-null viability, CellTiter-Glo, 60 h; stronger effect = lower value | viability, % at 10 µM | 140,000 tested, 1.2% active | AID 827;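 active = viability at or below a set limit, 4 SD under the median of all tested compounds, cut at about 3.7% in these data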;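 also: PTEN knockout HCT116 line with beta catenin targeted HCT116 as companion control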
HUVEC inhibit = human endothelial cell proliferation inhibition | 86,000 tested, 1.1% active | HUVEC proliferation, CellTiter-Glo luminescence, 72 h; stronger effect = lower value | viability, % at 10 µM (by protocol);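 active = viability at or below 30%; inactive = viability above 30%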
bCat KO growth = beta-catenin-lacking colon tumor cell growth suppression; viability, % at 10 µM; 140,000 tested, 1.5% active; HCT116 beta-catenin knockout viability, CellTiter-Glo, 60 h; stronger effect = lower value;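 active = viability at or under a set limit, the compound median less 4 SD, cut at about 6% in these data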
H69AR inhibit = growth inhibitors of human H69AR lung tumor cells; H69AR lung tumor viability, ATP luminescence, 72 h; stronger effect = lower value; viability, % at 10 µM; AID 598; 85,000 tested, 6% active;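 active = viability at or below 40%; inactive = viability above 40%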;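 also: multidrug resistant small cell line overexpressing MRP-1 efflux transporter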
Lung fibro prol = blocks proliferation of human lung fibroblasts. viability, % at 10 µM. LL 47 human lung fibroblast viability, ATP luminescence; stronger effect = lower value. 85,000 tested, 1.1% active. AID 719;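 active = viability at or below 50% in the single dose screen; inactive = viability above 50%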;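 also: compound exposure lasted 72 h before the ATP readout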
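Material: Human LL 47 lung fibroblast cells | Input: 1,150 cells/well | Buffer or medium: IMEM plus 15% FBS | Compound dosing: 0.1% DMSO in all compound wells | Times: Overnight cell rest, 72 h compound treatment at 37 °C | Signal: CellTiter-Glo luminescence measuring cellular ATP | Measure: % viability versus median cells-only luminescence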
Large screens that a line does not name were inactive.

O=C(Nc1ccc2c(c1)CCC2)c1cnn2c1NC(c1ccco1)CC2C(F)(F)F (stereo not given)	H69AR inhibit 30, Lung fibro prol 37
O=C(CSc1nc2ccccc2c(=O)n1CC1CCCO1)NCC1CCCO1 (stereo not given)	none
COc1ccc(CS(=O)(=O)/C(Cl)=C(/Cl)C(=O)Nc2ccc(OC)nc2)cc1	HUVEC inhibit 2.6, H69AR inhibit 0.0, Lung fibro prol 4.8
CCOc1ccc(C2NC(=O)c3sc(=S)n(-c4ccccc4)c3N2)cc1 (stereo not given)	none (no result: HUVEC inhibit, H69AR inhibit, Lung fibro prol)
c1ccc(CCn2nnnc2CN2CCc3ccccc32)cc1	none
Cc1cccc(NC(=O)C2CCCN(S(=O)(=O)c3c(C)nn(C)c3C)C2)n1 (stereo not given)	H69AR inhibit 38
O=C(O)C1CCCN1C(=O)OCc1ccccc1 (stereo not given)	none
COc1cccc([C@@H]2Oc3ccc(OC)cc3C(=O)[C@H]2OC(=O)N[C@H](C)C2CCCCC2)c1	none (no result: HUVEC inhibit, H69AR inhibit, Lung fibro prol)
CCN(CC)c1ccc(NC2=C(Cl)C(=O)c3ccccc3C2=O)cc1	PTEN del growth 0.5, bCat KO growth 0.8 (no result: HUVEC inhibit, H69AR inhibit, Lung fibro prol)
O=C(COc1ccc(Cl)cc1Cl)NCCC1=CCCCC1	none (no result: HUVEC inhibit, H69AR inhibit, Lung fibro prol)
CCn1c2ccccc2c2cc(NC(=O)CSc3nnc(-c4ccc(OC)cc4)n3N)ccc21	H69AR inhibit 27
O=S(=O)(/N=C(/Sc1ccccc1)c1ccccc1)c1ccccc1	H69AR inhibit 26
O=C(c1coc(=O)c(Br)c1)N1CCCc2ccccc21	H69AR inhibit -0.6
COc1ccc(-c2nnc3c4ccccc4c(C)nn23)cc1	H69AR inhibit 32
CC(CN1CCOCC1)OC(=O)c1ccc(Br)cc1 (stereo not given)	PTEN del growth 2.4, bCat KO growth 2.8, H69AR inhibit 0.6, Lung fibro prol 6.3
Cc1nn(-c2ccccn2)c2c1-c1nc(N3CCOCC3)ncc1CC2	H69AR inhibit 10
O=C(Nc1nnc(C23CC4CC(CC(C4)C2)C3)s1)c1ccc(N2C(=O)CCC2=O)cc1	none
COc1ccccc1N1CCN(CC(=O)Nc2cc(C)nn2-c2nc(C)cc(C)n2)CC1	H69AR inhibit 19, Lung fibro prol 37 (no result: PTEN del growth, bCat KO growth)
Cc1cccc(Cn2c(SCC(=O)Nc3ccccc3)nc3c2c(=O)[nH]c(=O)n3C)c1	none
Cc1ccc(S(=O)(=O)N(C)C)cc1NC(=O)CSc1ncc(C(F)(F)F)cc1Cl	bCat KO growth 1.3 (no result: HUVEC inhibit, H69AR inhibit, Lung fibro prol)
CCCCn1c(SCC(=O)Nc2sc3c(c2C(N)=O)CCC3)nnc1-c1ccccc1	H69AR inhibit 25 (no result: PTEN del growth, bCat KO growth)
CC(C)[C@H](NS(=O)(=O)c1ccc2c(c1)OCCO2)C(=O)OCC(=O)Nc1cc(Cl)ccc1Cl	none (no result: HUVEC inhibit, H69AR inhibit, Lung fibro prol)
Cc1ccc(NC(=O)NNc2cccc(Cl)n2)cc1	none (no result: HUVEC inhibit, H69AR inhibit, Lung fibro prol)
Cc1cc(NC(=O)CC(CN(C)S(=O)(=O)c2ccccc2)c2ccccc2)no1 (stereo not given)	none
C=CCn1c(SCC(=O)Nc2cc(C)on2)nc2sc3c(c2c1=O)CCCC3	none (no result: HUVEC inhibit, H69AR inhibit, Lung fibro prol)
Cc1ccc(C(=O)NCCSC2CCCCC2)cc1S(=O)(=O)Nc1ccccc1	none (no result: HUVEC inhibit, H69AR inhibit, Lung fibro prol)
COC(=O)c1cc(NC(=O)c2cccc(C(F)(F)F)c2)c(=O)oc1C/C=N/OCc1cccc(Cl)c1Cl	H69AR inhibit 13
Cc1ccc(C)c(N2CCN(C(=O)C(Cc3ccccc3)n3cccc3)CC2)c1 (stereo not given)	H69AR inhibit 22
Clc1cc(Sc2ccc(Br)cc2)nnc1-c1ccccc1	none (no result: HUVEC inhibit, H69AR inhibit, Lung fibro prol)
COc1ccc(NC(=O)Cn2nnc(C(=O)NCc3ccccc3)c2N)cc1Cl	H69AR inhibit 28
COC(=O)C1CCN(c2nc3ccccc3nc2C(C#N)C(=O)NCCc2ccccc2)CC1 (stereo not given)	none
CCOC(=O)c1nn(-c2ccccc2C)c2nc(-c3ccc(Cl)cc3)c(C#N)c(=O)n12	PTEN del growth 2.1, bCat KO growth 1.7 (no result: HUVEC inhibit, H69AR inhibit, Lung fibro prol)
Cc1ccc(C2CC(c3cccc(Cl)c3)n3nc(N)nc3N2)cc1 (stereo not given)	none
COc1ccc(-c2c3c(nc4sc(C(=O)Nc5ccccc5)c(N)c24)CCC3)cc1	H69AR inhibit 30 (no result: PTEN del growth, bCat KO growth)
COc1ccccc1-n1cnc(N)c1C(=O)c1ccccc1	H69AR inhibit 24
CCn1c(=O)cc(SCC(=O)Nc2ccc(OC)c(OC)c2)c2ccccc21	none
COn1c(C)c(C(C)=O)c2c3no[n+]([O-])c3ccc21	none (no result: HUVEC inhibit, H69AR inhibit, Lung fibro prol)
CC1=CC(C)(C)N(S(=O)(=O)c2ccc(C)cc2)c2cc(C)ccc21	H69AR inhibit 34.5
O=c1cc(-c2ccccc2)[nH]n1-c1nc2ccccc2[nH]1	bCat KO growth 4.5, Lung fibro prol 27 (no result: H69AR inhibit)
Cc1ccc(C2C(C#N)=C(N)Oc3c2sc2ccccc32)o1 (stereo not given)	H69AR inhibit 12.7

Screening data from PubChem.
